Active and inactive are the calls of the source. The calls are words filed in the database; no cut-off is given here. Residues, ends and D or L forms follow the SMILES beside them. *: point of attachment. X1 = O=C(c1ccc(-c2c3nc(c(-c4ccccc4)c4ccc([nH]4)c(-c4ccccc4)c4nc(c(-c5ccccc5)c5ccc2[nH]5)C=C4)CC3)cc1)*; Ahx = NCCCCCC(=O)O
molecular target: T1, Neuropilin-1 (Homo sapiens, UniProt O14786); assay: Displacement of biotinylated VEGF165 from recombinant NRP1 after 2 hrs by competitive binding assay
How it was run: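 Plates coated overnight at room temperature with recombinant chimeric NRP-1 in PBS, then blocked with PBS/0.5% BSA for 1 h at 37 °C. Biotinylated VEGF165 (5 ng/mL; 110 pM), with heparin present, competed with increasing competitor concentrations for 2 h at room temperature. Bound label was detected with streptavidin-HRP, 20 min at room temperature, then stopped and read at 450 nm. IC50 was derived by the median effect method.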

T1 sequence (O14786 whole entry): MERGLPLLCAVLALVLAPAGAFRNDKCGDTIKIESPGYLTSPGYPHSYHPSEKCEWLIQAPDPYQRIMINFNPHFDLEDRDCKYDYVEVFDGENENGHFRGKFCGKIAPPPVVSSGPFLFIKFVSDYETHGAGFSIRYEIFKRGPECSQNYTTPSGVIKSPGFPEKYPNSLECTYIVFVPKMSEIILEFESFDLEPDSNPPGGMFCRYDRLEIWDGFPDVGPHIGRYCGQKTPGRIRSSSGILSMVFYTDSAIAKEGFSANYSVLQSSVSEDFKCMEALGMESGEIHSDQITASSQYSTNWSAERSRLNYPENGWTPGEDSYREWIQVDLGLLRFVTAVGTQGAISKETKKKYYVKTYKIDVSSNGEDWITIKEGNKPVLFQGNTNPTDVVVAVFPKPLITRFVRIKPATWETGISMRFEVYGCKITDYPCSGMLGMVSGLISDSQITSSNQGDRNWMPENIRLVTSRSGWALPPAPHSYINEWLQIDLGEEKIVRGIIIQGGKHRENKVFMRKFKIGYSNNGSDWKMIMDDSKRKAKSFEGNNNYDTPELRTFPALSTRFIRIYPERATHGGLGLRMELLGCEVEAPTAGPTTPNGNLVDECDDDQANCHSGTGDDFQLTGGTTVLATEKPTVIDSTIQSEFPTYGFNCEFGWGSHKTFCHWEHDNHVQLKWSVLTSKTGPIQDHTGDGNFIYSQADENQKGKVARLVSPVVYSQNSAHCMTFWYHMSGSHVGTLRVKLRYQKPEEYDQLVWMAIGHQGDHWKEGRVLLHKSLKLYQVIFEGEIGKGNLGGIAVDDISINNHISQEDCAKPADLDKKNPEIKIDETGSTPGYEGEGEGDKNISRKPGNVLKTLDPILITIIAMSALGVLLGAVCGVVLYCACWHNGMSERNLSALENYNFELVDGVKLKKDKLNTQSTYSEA

| IC50 | Molecule |
| --- | --- |
| 92 µM | CC1(C)O[C@@H]2[C@H](O1)[C@H](CN(CCNC(=N)N)C(=N)N)O[C@@H]2CC(=O)NCCc1c[nH]c2ccccc12 |
| 171 µM | CC(C)C[C@H](NC(=O)[C@H](Cc1c[nH]c2ccccc12)NC(=O)[C@@H](NC(=O)[C@H](C)NC(=O)CCCCCNC(=O)c1ccc(-c2c3nc(c(-c4ccccc4)c4ccc([nH]4)c(-c4ccccc4)c4nc(c(-c5ccccc5)c5ccc2[nH]5)C=C4)CC3)cc1)[C@@H](C)O)C(=O)N1CCC[C@H]1C(=O)N1CCC[C@H]1C(=O)N[C@@H](CCCNC(=N)N)C(=O)O ({X1-Ahx}-ATWLPPR-OH) |

molecular target: T1, Neuropilin-1; assay: Inhibition of VEGF binding to NRP1 expressed in CHO cells; assay type: cell-based

| IC50 | Molecule |
| --- | --- |
| 19 µM | H-ATWLPPR-OH |

molecular target: T1, Neuropilin-1; assay: Inhibition of biotinylated VEGF165 binding to recombinant NRP1 at 100 uM after 2 hrs by competitive binding assay
How it was run: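 NRP-1-coated wells were blocked with PBS/0.5% BSA for 1 h at 37 °C. Biotinylated VEGF165 was added with competitor at 100 µM for 2 h at room temperature, then washed. Detection used streptavidin-HRP, 20 min at room temperature, stop solution and OD at 450 nm. Results are absorbance relative to blocking-buffer-only wells, three wells per condition.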

| inhibition | Molecule |
| --- | --- |
| Active | C[C@@H](O)CNC(=O)C[C@H]1O[C@@H](CNCc2ccccc2)[C@H]2OC(C)(C)O[C@H]21 |
| Active | CC1(C)O[C@@H]2[C@H](O1)[C@H](CNCCNc1ncccn1)O[C@@H]2CC(=O)NCCc1c[nH]c2ccccc12 |
| Active | CC1(C)O[C@@H]2[C@H](O1)[C@H](CNCCNC(=N)N)O[C@@H]2CC(=O)NCCc1c[nH]c2ccccc12 |
| Active | CC1(C)O[C@@H]2[C@H](O1)[C@H](CNCc1nc3ccccc3[nH]1)O[C@@H]2CC(=O)NCCc1c[nH]c2ccccc12 |
| Active | COC(=O)[C@H](CCCNC(=N)N)NC[C@@H]1O[C@H](CC(=O)NCCc2c[nH]c3ccccc23)[C@@H]2OC(C)(C)O[C@@H]21 |
| Active | CC1(C)O[C@@H]2[C@H](O1)[C@H](CNCCc1nc3ccccc3[nH]1)O[C@@H]2CC(=O)NCCc1c[nH]c2ccccc12 |
| Active | CC1(C)O[C@@H]2[C@H](O1)[C@H](CNCCNc1ccccn1)O[C@@H]2CC(=O)NCCc1c[nH]c2ccccc12 |
| Active | C[C@@H](O)CNC(=O)C[C@H]1O[C@@H](CNCc2nc3ccccc3[nH]2)[C@H]2OC(C)(C)O[C@H]21 |
| Active | CC(=O)O[C@H](C)CNC(=O)C[C@H]1O[C@@H](CNCCNc2ccccn2)[C@H]2OC(C)(C)O[C@H]21 |
| 65% | CC1(C)O[C@@H]2[C@H](O1)[C@H](CN(CCNC(=N)N)C(=N)N)O[C@@H]2CC(=O)NCCc1c[nH]c2ccccc12 |
| Active | CC(=O)O[C@H](C)CNC(=O)C[C@H]1O[C@@H](CN(CCN/C(=N/C(=O)OCc2ccccc2)NC(=O)OCc2ccccc2)/C(=N/C(=O)OCc2ccccc2)NC(=O)OCc2ccccc2)[C@H]2OC(C)(C)O[C@H]21 |
| Active | COC(=O)[C@H](CCCNC(=N)N)NC[C@@H]1O[C@H](CC(=O)NC[C@@H](C)OC(C)=O)[C@@H]2OC(C)(C)O[C@@H]21 |
| Active | C[C@@H](O)CNC(=O)C[C@H]1O[C@@H](CNCCc2nc3ccccc3[nH]2)[C@H]2OC(C)(C)O[C@H]21 |
| Active | CC(C)(C)OC(=O)/N=C(/NC(=O)OC(C)(C)C)N1CCN(C[C@@H]2O[C@H](CC(=O)NCCc3c[nH]c4ccccc34)[C@@H]3OC(C)(C)O[C@@H]32)C1=O |
| Active | CC(=O)O[C@H](C)CNC(=O)C[C@H]1O[C@@H](CNCCc2nc3ccccc3[nH]2)[C@H]2OC(C)(C)O[C@H]21 |
| Active | CC(=O)O[C@H](C)CNC(=O)C[C@H]1O[C@@H](CNCCN)[C@H]2OC(C)(C)O[C@H]21 |
| Active | C[C@@H](O)CNC(=O)C[C@H]1O[C@@H](CN[C@@H](CCCNC(=N)N)C(=O)O)[C@H]2OC(C)(C)O[C@H]21 |
| Active | C[C@@H](O)CNC(=O)C[C@H]1O[C@@H](CN(CCNC(=N)N)C(=N)N)[C@H]2OC(C)(C)O[C@H]21 |

| inhibition | Molecule |
| --- | --- |
| Active | CC1(C)O[C@@H]2[C@H](O1)[C@H](CNCCNC(=O)OCc1ccccc1)O[C@@H]2CC(=O)NCCc1c[nH]c2ccccc12 |
| Active | CC1(C)O[C@@H]2[C@H](O1)[C@H](CNCc1ccncc1)O[C@@H]2CC(=O)NCCc1c[nH]c2ccccc12 |
| Active | CC1(C)O[C@@H]2[C@H](O1)[C@H](CNCCN)O[C@@H]2CC(=O)NCCc1c[nH]c2ccccc12 |
| Active | CC(=O)O[C@H](C)CNC(=O)C[C@H]1O[C@@H](CNCc2nc3ccccc3[nH]2)[C@H]2OC(C)(C)O[C@H]21 |
| Active | C[C@@H](O)CNC(=O)C[C@H]1O[C@@H](CNCc2ccncc2)[C@H]2OC(C)(C)O[C@H]21 |
| Active | CC(=O)O[C@H](C)CNC(=O)C[C@H]1O[C@@H](CNCCN/C(=N\C(=O)OC(C)(C)C)NC(=O)OC(C)(C)C)[C@H]2OC(C)(C)O[C@H]21 |
| Active | CC(=O)O[C@H](C)CNC(=O)C[C@H]1O[C@@H](CNCCNC(=N)N)[C@H]2OC(C)(C)O[C@H]21 |
| Active | C[C@@H](O)CNC(=O)C[C@H]1O[C@@H](CNCCNc2ccccn2)[C@H]2OC(C)(C)O[C@H]21 |
| Active | CC1(C)O[C@@H]2[C@H](O1)[C@H](CNCc1ccccc1)O[C@@H]2CC(=O)NCCc1c[nH]c2ccccc12 |
| Active | CC(C)(C)OC(=O)/N=C(\NCCNC[C@@H]1O[C@H](CC(=O)NCCc2c[nH]c3ccccc23)[C@@H]2OC(C)(C)O[C@@H]21)NC(=O)OC(C)(C)C |
| Active | CC(=O)O[C@H](C)CNC(=O)C[C@H]1O[C@@H](CNCCNC(=O)OCc2ccccc2)[C@H]2OC(C)(C)O[C@H]21 |
| Active | H-ATWLPPR-OH |
| Active | CC1(C)O[C@@H]2[C@H](O1)[C@H](CN[C@@H](CCCNC(=N)N)C(=O)O)O[C@@H]2CC(=O)NCCc1c[nH]c2ccccc12 |
| Active | CC1(C)O[C@@H]2[C@H](O1)[C@H](CN1CCN(C(=N)N)C1=O)O[C@@H]2CC(=O)NCCc1c[nH]c2ccccc12 |
| Active | CC(C)C[C@H](NC(=O)[C@H](Cc1c[nH]c2ccccc12)NC(=O)[C@@H](NC(=O)[C@H](C)NC(=O)CCCCCNC(=O)c1ccc(-c2c3nc(c(-c4ccccc4)c4ccc([nH]4)c(-c4ccccc4)c4nc(c(-c5ccccc5)c5ccc2[nH]5)C=C4)CC3)cc1)[C@@H](C)O)C(=O)N1CCC[C@H]1C(=O)N1CCC[C@H]1C(=O)N[C@@H](CCCNC(=N)N)C(=O)O ({X1-Ahx}-ATWLPPR-OH) |
| Active | CC(=O)O[C@H](C)CNC(=O)C[C@H]1O[C@@H](CNCc2ccncc2)[C@H]2OC(C)(C)O[C@H]21 |
| Active | CC1(C)O[C@@H]2[C@H](O1)[C@H](CN(CCN/C(=N/C(=O)OCc1ccccc1)NC(=O)OCc1ccccc1)/C(=N/C(=O)OCc1ccccc1)NC(=O)OCc1ccccc1)O[C@@H]2CC(=O)NCCc1c[nH]c2ccccc12 |
